Experimental data reported in ChEMBL document CHEMBL3351949, “Substituted dithiazole piperazine benzamides as novel amyloid beta peptide reducing agents” (Bioorg Med Chem Lett, 2014).
Calls of active or inactive are those of the source. The rule behind the calls is not given here.

How the values were obtained:
[1] = target: Amyloid-beta precursor protein (Homo sapiens) (UniProt P05067); experiment: Reduction in wild type APP751 (unknown origin) expressed in CHO cells at 1 uM after 48 hrs by immunoblotting method; type: cell-based
Amyloid-beta precursor protein (Homo sapiens), sequence (P05067 whole entry, the tested form may be a part): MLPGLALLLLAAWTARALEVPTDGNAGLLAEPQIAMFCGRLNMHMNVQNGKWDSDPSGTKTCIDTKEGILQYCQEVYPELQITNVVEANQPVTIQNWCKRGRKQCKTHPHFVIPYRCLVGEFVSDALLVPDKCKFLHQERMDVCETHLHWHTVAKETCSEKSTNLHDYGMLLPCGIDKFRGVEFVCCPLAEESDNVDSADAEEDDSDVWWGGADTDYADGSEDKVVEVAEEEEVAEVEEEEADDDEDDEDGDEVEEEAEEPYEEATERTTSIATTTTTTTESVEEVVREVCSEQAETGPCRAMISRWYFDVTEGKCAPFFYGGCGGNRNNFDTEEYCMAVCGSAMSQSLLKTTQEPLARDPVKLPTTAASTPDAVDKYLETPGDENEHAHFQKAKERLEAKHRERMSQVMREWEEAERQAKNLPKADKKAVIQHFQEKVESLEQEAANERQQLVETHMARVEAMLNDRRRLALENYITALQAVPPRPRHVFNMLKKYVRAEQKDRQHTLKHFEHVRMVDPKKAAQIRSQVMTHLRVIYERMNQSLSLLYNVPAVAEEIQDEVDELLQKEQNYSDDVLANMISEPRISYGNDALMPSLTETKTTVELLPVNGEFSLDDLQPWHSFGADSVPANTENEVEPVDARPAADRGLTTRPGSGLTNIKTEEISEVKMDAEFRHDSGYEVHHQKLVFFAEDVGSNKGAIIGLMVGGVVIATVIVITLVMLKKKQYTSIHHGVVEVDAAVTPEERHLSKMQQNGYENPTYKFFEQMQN
Procedure, shortened: (§1)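 CHO cells stably expressing APP751wt (7WD10) treated 48 h, duplicate wells, DMSO as control. Conditioned medium centrifuged and immunoprecipitated overnight with Ab9 (Aβ 1–16). Aβ detected by SDS-PAGE immunoblot with 6E10/82E1 and ECL, signals quantified by densitometry. Dose-response n=4; ANOVA with Dunnett's post-hoc test.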

[2] = test system: N2a; experiment: Reduction in […] APP695 Sweden mutant (unknown origin) expressed in N2a cells by immunoblotting method; type: cell-based; conditions: Homo sapiens
Procedure, shortened: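 Neuro-2a cells stably expressing APP695swe treated at 1.0 μM. Aβ immunoprecipitated from conditioned medium with Ab9 antibody (Aβ 1–16) and detected by immunoblot with 6E10/82E1 mixture.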

[3] = target: Amyloid-beta precursor protein (Homo sapiens) (UniProt P05067); experiment: Reduction in wild type APP751 (unknown origin) expressed in CHO cells at 500 nM after 48 hrs by immunoblotting method relative to untreated control; type: cell-based; procedure, shortened: as §1
[4] = target: Amyloid-beta precursor protein (Homo sapiens) (UniProt P05067); experiment: Reduction in wild type APP751 (unknown origin) expressed in CHO cells at 1 uM after 48 hrs by immunoblotting method relative to untreated control; type: cell-based; procedure, shortened: as §1
[5] = target: Amyloid-beta precursor protein (Homo sapiens) (UniProt P05067); experiment: Reduction in wild type APP751 (unknown origin) expressed in CHO cells at 10 uM after 48 hrs by immunoblotting method relative to untreated control; type: cell-based; procedure, shortened: as §1
[6] = target: Amyloid-beta precursor protein (Homo sapiens) (UniProt P05067); experiment: Reduction in wild type APP751 (unknown origin) expressed in CHO cells at 50 nM after 48 hrs by immunoblotting method relative to untreated control; type: cell-based; procedure, shortened: as §1
[7] = target: Amyloid-beta precursor protein (Homo sapiens) (UniProt P05067); experiment: Reduction in wild type APP751 (unknown origin) expressed in CHO cells at 100 nM after 48 hrs by immunoblotting method relative to untreated control; type: cell-based; procedure, shortened: as §1
[8] = target: Amyloid-beta precursor protein (Homo sapiens) (UniProt P05067); experiment: Reduction in wild type APP751 (unknown origin) expressed in CHO cells assessed as increase in c-terminal fragments at 50 nM to 10 uM after 48 hrs by immunoblotting method relative to untreated control; type: cell-based
Procedure, shortened: (§2)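 7WD10 CHO cells (APP751wt) treated 48 h versus DMSO controls. Cells lysed in buffer with protease inhibitors. Full-length APP and C-terminal fragments detected with CT15 antibody by SDS-PAGE immunoblot and ECL, quantified by densitometry. n=4; ANOVA with Dunnett's test.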

[9] = target: Amyloid-beta precursor protein (Homo sapiens) (UniProt P05067); experiment: Reduction in wild type APP751 (unknown origin) expressed in CHO cells assessed as increase in secreted APPalpha at 50 nM to 10 uM after 48 hrs by immunoblotting method relative to untreated control; type: cell-based
Procedure, shortened: (§3)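 48 h treatment of APP751wt-expressing CHO (7WD10) cells, DMSO control. Conditioned medium immunoblotted for sAPPα (6E10), sAPPβ (anti-sAPPβ-wt rabbit IgG) and total sAPP (63G). Detection by ECL, densitometric quantification.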

[10] = target: Amyloid-beta precursor protein (Homo sapiens) (UniProt P05067); experiment: Reduction in wild type APP751 (unknown origin) expressed in CHO cells assessed as increase in secreted APPbeta at 50 nM to 10 uM after 48 hrs by immunoblotting method relative to untreated control; type: cell-based; procedure, shortened: as §3
[11] = target: Amyloid-beta precursor protein (Homo sapiens) (UniProt P05067); experiment: Reduction in wild type APP751 (unknown origin) expressed in CHO cells assessed as increase in secreted APPalpha at 50 nM to 10 uM after 48 hrs by immunoblotting method; type: cell-based; parameters: scale not given: the % may be the effect or the level left; procedure, shortened: as §3
[12] = target: Amyloid-beta precursor protein (Homo sapiens) (UniProt P05067); experiment: Reduction in wild type APP751 (unknown origin) expressed in CHO cells assessed as increase in full length APP level at 50 nM to 10 uM after 48 hrs by immunoblotting method; type: cell-based; procedure, shortened: as §2
[13] = target: Amyloid-beta precursor protein (Homo sapiens) (UniProt P05067); experiment: Reduction in wild type APP751 (unknown origin) expressed in CHO cells assessed as increase in alpha c-terminal fragments at 50 nM to 10 uM after 48 hrs by immunoblotting method relative to untreated control; type: cell-based; procedure, shortened: as §2
[14] = target: Amyloid-beta precursor protein (Homo sapiens) (UniProt P05067); experiment: Reduction in wild type APP751 (unknown origin) expressed in CHO cells assessed as increase in alpha c-terminal fragments at 50 nM to 10 uM after 48 hrs by immunoblotting method; type: cell-based; parameters: scale not given: the % may be the effect or the level left; procedure, shortened: as §2
[15] = target: Amyloid-beta precursor protein (Homo sapiens) (UniProt P05067); experiment: Reduction in wild type APP751 (unknown origin) expressed in CHO cells assessed as increase in beta c-terminal fragments at 50 nM to 10 uM after 48 hrs by immunoblotting method; type: cell-based; procedure, shortened: as §2
[16] = test system: CHO; experiment: Toxicity against CHO cells assessed as induction of cell death up to 1 uM by LDH release assay; type: cell-based, Cricetulus griseus; conditions: chinese hamster
Procedure, shortened: (§4)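 Cytotoxicity in CHO cells measured by lactate dehydrogenase release and by MTT reduction. n=4 per group; ANOVA followed by Dunnett's post-hoc test.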

[17] = test system: CHO; experiment: Toxicity against CHO cells assessed as induction of cell death up to 1 uM by MTT assay; type: cell-based, Cricetulus griseus; conditions: chinese hamster; procedure, shortened: as §4
[18] = test system: CHO; experiment: Toxicity against CHO cells assessed as induction of cell death at 10 uM by LDH release assay; type: cell-based, Cricetulus griseus; conditions: chinese hamster; procedure, shortened: as §4
[19] = test system: CHO; experiment: Toxicity against CHO cells assessed as induction of cell death at 10 uM by MTT assay; type: cell-based, Cricetulus griseus; conditions: chinese hamster; procedure, shortened: as §4
[20] = test system: Mus musculus; experiment: Reduction in amyloid plaque numbers in APP/PS1 double transgenic APdeltaE9 mouse 0.5 mg/kg, ip dosed daily for 60 days starting from 4 to 6 months of age; type: functional; conditions: 1440 h, route intraperitoneal
Procedure, shortened: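 APP/PS1 double transgenic (APΔE9) mice dosed i.p. daily, 0.5 mg/kg body wt., from 4- to 6-months of age for 60 days. Amyloid plaque numbers counted in brain sections (cortex and hippocampus) versus vehicle-treated mice.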

[21] = Drug level in brain of APP/PS1 double transgenic APdeltaE9 mouse 4 mg/kg, iv measured after 10 mins; type: ADME, organism-based; parameters: dose 4 mg/kg, route intravenous; conditions: read-out: Drug uptake
Procedure, shortened: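 Mice given 4 mg/kg by intravenous injection; compound level measured in brain over time after dosing (about 10–20 min window).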

[22] = Half life in brain of APP/PS1 double transgenic APdeltaE9 mouse 4 mg/kg, iv; type: ADME, organism-based; parameters: dose 4 mg/kg, route intravenous

Question: What does the source list for NC(=O)c1ccc(N2CCN(c3nc(-c4cccc(O)c4)cs3)CC2)c(Nc2nc(-c3cccc(O)c3)cs2)c1?
Answer: inhibition [1]: Active; inhibition [2]: Active; inhibition [3]: 31%; inhibition [4]: 54%; inhibition [5]: 63%; inhibition [6]: 21%; inhibition [7]: 20%; inhibition [8]: Dose-dependent effect; inhibition [9]: Dose-dependent effect; inhibition [10]: inactive; Activity [11]: 40%; inhibition [12]: Dose-dependent effect; inhibition [13]: Dose-dependent effect; Activity [14]: 80%; inhibition [15]: inactive; Activity [16]: Non-toxic; Activity [17]: Non-toxic; Activity [18]: Toxic; Activity [19]: Toxic; inhibition in vivo at 0.5 mg/kg [20]: 39%; concentration at 10 min [21]: 40 ng/mL; half-life [22]: 6.7 min
